# From PubChem
# Only some compounds are listed: those with a hit (about 2.9% of all), similar ones and a draw of the others.
# EBNA-1 inh – blocks EBNA-1 binding to DNA; 300,000 compounds, 0.34% hits; EBNA-1 DNA binding, fluorescence polarization; inhibition, % at 14.8 µM; AID 1950; in the data active means inhibition above about 28%
# Apaf-1 inh – inhibitors of human Apaf-1 apoptosome | inhibition, % at 20 µM | 330,000 compounds, 0.71% hits | reconstituted apoptosome caspase-3 activity, DEVD-Rh110 fluorescence | AID 489030; active means inhibition of at least 40% at 20 µM;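 further: plate controls were DMSO wells for no effect and DEVD-CHO caspase inhibitor wells for full effect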
#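 System: reconstituted apoptosome with Apaf-1, cytochrome c, caspase-9, procaspase-3, dATP; Signal: Rh110 fluorescence intensity; Schedule: 30 min compound preincubation, 50 min activation, room temperature; Reagent: cytochrome c trigger plus (Z-DEVD)2-Rh110 caspase-3 substrate.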
# ZTA DNA inh – counter-screen for EBNA-1 inhibitors: inhibitors of Epstein-Barr virus ZTA. P03206. ZTA-DNA binding, fluorescence polarization. inhibition, % at 11 µM. 320,000 compounds, 0.15% hits; in the data active means inhibition above about 33%
# UBC13 polyUb – blocks human UBC13 polyubiquitin chain formation; P61088; TR-FRET; inhibition, % at 20 µM; 330,000 compounds, 0.47% hits; AID 485273; in the data active means inhibition above about 45%, passing the limit was not always enough
# Target sequence (P61088 whole entry, looked up): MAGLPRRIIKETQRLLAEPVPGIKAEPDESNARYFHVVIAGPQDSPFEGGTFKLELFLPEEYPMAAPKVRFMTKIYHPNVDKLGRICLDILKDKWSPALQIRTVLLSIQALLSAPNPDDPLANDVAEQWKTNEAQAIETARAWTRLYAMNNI
# PfG6PD inh – PfG6PD (Plasmodium falciparum) enzyme inhibition; inhibition, % at 20 µM; PfGluPho enzyme, NADPH resazurin-diaphorase fluorescence; 350,000 compounds, 0.78% hits;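 active means inhibition reaching at least a set limit at 20 µM in the primary screen, cut at about 59% in these data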;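 further: 0% = DMSO wells with substrate and 100% = DMSO wells lacking glucose-6-phosphate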
# PfM18AAP inh-1 – PfM18AAP enzyme inhibition; 290,000 compounds, 1.2% hits; recombinant PfM18AAP, H-Glu-NHMec fluorogenic cleavage; inhibition, % at 7.35 µM; AID 1822;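 active means inhibition above the campaign mean inhibition over all tested compounds plus 3 SD, cut at about 28% in these data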;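 further: 0% = plate median of test compound wells and 100% = 2 mM ZnCl2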
# PfM18AAP inh-2 – confirmation of Plasmodium falciparum M18 aspartyl aminopeptidase inhibitors; shares compounds with PfM18AAP inh-1; recombinant PfM18AAP, H-Glu-NHMec fluorogenic cleavage; inhibition, % at 7.35 µM; 2,400 compounds, 28% hits; AID 2170;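 active means mean inhibition over replicate wells above the hit cutoff set for the earlier primary screen, cut at about 29% in these data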;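 further: 0% = median of test compound wells and 100% = 2 mM ZnCl2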
# CTSL1 confirm – counter-screen for PFM18AAP inhibitors: confirmation of human cathepsin L inhibitors; inhibition, % at 5.96 µM; purified cathepsin L1, Z-Leu-Arg-MCA fluorescence; shares compounds with PfM18AAP inh-1; 2,400 tested, under 10 active;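 active means average inhibition across replicates above the hit cutoff set in the earlier primary screen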;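 further: 0% = median of test compound wells and 100% = Z-Phe-Ala-diazomethylketone 1 µM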
# Target sequence (P07711 whole entry, looked up): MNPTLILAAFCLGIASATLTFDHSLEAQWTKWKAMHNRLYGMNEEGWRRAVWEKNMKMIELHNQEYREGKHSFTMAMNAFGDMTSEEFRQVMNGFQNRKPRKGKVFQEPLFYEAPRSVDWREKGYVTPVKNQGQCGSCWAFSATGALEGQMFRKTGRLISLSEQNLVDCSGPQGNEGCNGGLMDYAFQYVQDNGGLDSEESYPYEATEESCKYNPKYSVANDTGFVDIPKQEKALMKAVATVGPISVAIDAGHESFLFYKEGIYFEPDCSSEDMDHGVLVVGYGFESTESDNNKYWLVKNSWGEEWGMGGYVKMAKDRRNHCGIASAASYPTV
# Active calls of the source: *; . = not tested or not shown.
SMILES,EBNA-1 inh,Apaf-1 inh,ZTA DNA inh,UBC13 polyUb,PfG6PD inh,PfM18AAP inh-1,PfM18AAP inh-2,CTSL1 confirm
COc1cccc(-n2c(CCn3nc(C)c([N+](=O)[O-])c3C)n[nH]c2=S)c1,10,1,6,3,54,32*,2,0
CCN1CCN(c2ccc(S(=O)(=O)N3CCCCC3)cc2NC(=O)/C=C/c2ccc(Cl)cc2)CC1,.,.,.,.,19,.,.,.
CCCCNc1ncnc2c1nnn2Cc1ccccc1Cl,-9,-6,-4,5,-11,-8,.,.
O=C(C1CC1)N1CCN(c2ccc(O)cc2)CC1,-7,-1,-1,-4,41,43*,-32,-2
O=C(CSc1ncccn1)Nn1cnnc1,1,-19,9,0,-5,46*,44*,-4
Cn1c(-c2ccc(Cl)nc2)nc2ccccc21,0,-2,3,4,10,34*,-51,-3
Cc1ccc(S(=O)(=O)Nc2nc3ccccc3nc2N2CCN(c3ccccc3F)CC2)cc1,1,4,17,-14,-32,4,.,.
CCOc1cc(C2Nc3ccccc3NC3=C2C(=O)CC(C)(C)C3)ccc1O (stereo unspecified),8,2,-11,-6,32,37*,-28,-8
S=c1nc(C2COc3ccccc3O2)[nH][nH]1 (stereo unspecified),0,-2,-4,-2,13,35*,26,2
CCN(C(=O)COC(=O)Cn1c(=O)oc2ccccc21)c1c(N)n(Cc2ccccc2)c(=O)[nH]c1=O,.,.,.,.,-1,.,.,.
Cc1ccc(C(C)C)c(OCC(=O)Nc2cccc(S(=O)(=O)NC3=NCCCCC3)c2)c1,0,34,0,-13,10,-13,.,.
Cc1c(Cl)cccc1NC(=O)c1ncn[nH]1,-3,-6,-12,-2,12,37*,36*,0
CCC1S/C(=N/C(=O)NC2CCCCC2)NC1=O (stereo unspecified),-13,-1,-17,4,-6,-15,.,.
Cc1nn(-c2ccccc2)c2nc(N)c(C#N)c(-c3ccc(O)c(O)c3)c12,7,25,-4,15,-14,70*,48*,0
C=CCn1c(SCC(=O)c2ccc(O)c(O)c2)nnc1-c1ccccc1OC,-6,9,-3,-17,-12,49*,34*,1
Cc1ccc(S(=O)(=O)Nc2ccc(O)c3ncccc23)cc1,6,-3,2,-21,22,40*,7,-1
CSc1ncccc1C(=O)NNc1cc(Cl)ccc1Cl,-9,6,-5,6,37,33*,-1,0
S=C(Nc1ccc2nsnc2c1)NC1CCCCC1,-11,7,2,0,37,12,.,.
Cc1ccc(NC(=O)c2ccc([N+](=O)[O-])cc2Cl)nc1,-6,0,-17,3,0,3,.,.
Cc1ccc2oc(=O)c(/C=C(\O)c3cccs3)nc2c1,-4,-21,9,-20,-15,37*,29*,1
CSc1ccc(C(=O)NCC(c2ccco2)N(C)C)cc1[N+](=O)[O-] (stereo unspecified),-9,12,12,-1,-9,-7,.,.
O=C(COc1ccc(Br)cc1Cl)NC(=S)N1CCc2ccccc21,9,10,-15,-7,-5,6,.,.
O=C(Nn1cnnc1)c1ccc(OC(F)(F)C(F)C(F)(F)F)cc1 (stereo unspecified),11,5,-2,-6,-10,38*,5,-6
Fc1ccc(-n2c(=S)[nH]c3cccnc32)cc1,-2,-3,-6,-7,44,37*,4,2
CCOc1cc(CN2CCC(N3CCC(C(=O)NC4CC4)CC3)CC2)ccc1O,.,.,.,.,20,.,.,.
SMILES,EBNA-1 inh,Apaf-1 inh,ZTA DNA inh,UBC13 polyUb,PfG6PD inh,PfM18AAP inh-1,PfM18AAP inh-2,CTSL1 confirm
COc1nnc(-c2ccccc2)s1,3,-8,-5,8,-11,3,.,.
N=c1c(C(=O)NC2CCCC2)cc2c(=O)n3ccccc3nc2n1C1CCCC1,8,-1,8,6,22,5,.,.
COc1ccc(Br)cc1/C=N/N1C(=O)CSC1=S,-11,7,-8,0,-7,21,.,.
O=C(CSc1ncccn1)NC(=O)Cc1ccccc1,.,-6,-12,-1,-2,.,.,.
N#C/C(=C\c1ccccc1)C(=O)Nc1nncs1,1,-11,7,-6,-13,35*,37*,-2
Cc1ccc(S(=O)(=O)N(C)C)cc1NC(=O)CN1C(=O)NC2(CCCc3ccccc32)C1=O (stereo unspecified),2,-7,-7,6,-2,-10,.,.
Cc1cccc2sc(NNC(=O)c3cc(=O)c4ccccc4o3)nc12,-2,12,2,-61,25,44*,-1,-4
Cc1nnc(SC/C=C/c2ccccc2)n(N)c1=O,7,-17,2,-2,0,-1,.,.
O=C(c1ccc(SCc2ccco2)c([N+](=O)[O-])c1)N1CCOCC1,-2,6,-4,-10,6,34*,-36,-6
CC(=O)N1CCC(=NNc2ncc(C(F)(F)F)cc2Cl)CC1,-1,-14,-2,-5,13,33*,-3,5
Oc1ccc(C(=S)N2CCN(Cc3ccccc3)CC2)cc1,4,3,-5,2,54,54*,-18,1
Cc1ccc(-n2cccc2/C=N/n2cnnc2)cc1Cl,-14,12,-15,-17,21,39*,-39,-4
CC(C)C(=O)c1ccc(O)c(O)c1,-7,-10,9,-5,-37,41*,21,1
O=C(Cn1cncn1)c1ccc(Cl)cc1,2,2,14,0,-13,59*,36*,3
Cc1ccc(S(=O)(=O)N/N=C/c2ccccc2O)cc1[N+](=O)[O-],-7,-6,1,-14,-1,5,.,.
CCOc1ccc(C(=O)Nc2nnc(S(=O)(=O)N(C)Cc3ccco3)s2)cc1,-12,6,-4,-11,-6,-14,.,.
COc1ccc(OC)c(-n2c(=S)[nH]c3c(sc(=S)n3-c3ccccc3C)c2=O)c1,11,-6,9,20,43,0,.,.
CCOC(=O)c1c(C)n(C)c2ccc(OC(=O)c3ccc(N4C(=O)CCC4=O)cc3)cc12,0,-7,-9,9,-19,57*,-58,2
O=S(=O)(c1ccc(Cl)cc1)N1CCN(Cc2ccc(O)c3ncccc23)CC1,-1,24,13,-26,6,-4,.,.
O=C(c1ccccc1)N1CCN(CC(O)COc2ccc(Br)cc2)CC1 (stereo unspecified),-6,10,-13,-5,12,2,.,.
CCOC(=O)C1C(=O)C=C(c2cccs2)CC1c1ccccc1 (stereo unspecified),9,18,-4,-5,11,56*,-43,-1
COc1cccc(-c2ncc3ccccc3c2COC(=O)c2cccc(Br)c2)c1,.,19,7,-5,0,.,.,.
COc1ccc(C)cc1N(CC(=O)N1CCCCCC1)S(=O)(=O)c1ccc(C)cc1,0,6,-5,-5,9,-19,.,.
COc1ccccc1NC(=O)c1cc(C(=O)Nc2ccccc2OC)cc(N2C(=O)CCC2=O)c1,6,-1,9,4,-8,-10,.,.
